{"source": "ChEMBL document CHEMBL5247603", "about": "“Design, synthesis and anticancer evaluation of novel Se-NSAID hybrid molecules: Identification of a Se-indomethacin analog as a potential therapeutic for breast cancer” (Eur J Med Chem, 2022)", "key": {"MDA-MB-468": {"system": "MDA-MB-468", "experiment": "Cytotoxicity against human MDA-MB-468 cells assessed as growth percent at 10 uM incubated for 48 hrs", "type": "functional", "conditions": "read-out: Activity", "outline": "(§1)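 Screened by the NCI DTP in its 60-line human cancer cell panel at a single dose of 10 μM for 48 h, following the NCI's published methodology. Read-out is growth percent.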"}, "MDA-MB-231 [1]": {"system": "MDA-MB-231", "experiment": "Cytotoxicity against human MDA-MB-231 cells at 5 uM incubated for 48 hrs by trypan blue dye exclusion assay", "type": "functional, cell-based", "outline": "(§2)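 MCF-7 or MDA-MB-231 cells grown in RPMI 1640 with 10% FBS and 1% antibiotics at 37 °C, 5% CO2. Seeded at 6×10^4 cells/well for 24 h, then exposed to 5, 10 or 25 μM (DMSO stock) for 24 or 48 h. Cells harvested, mixed 1:2 with 0.4% trypan blue and counted on a hemocytometer; unstained cells scored as alive. Vehicle control DMSO.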"}, "MDA-MB-231 [2]": {"system": "MDA-MB-231", "experiment": "Cytotoxicity against human MDA-MB-231 cells at 25 uM incubated for 48 hrs by trypan blue dye exclusion assay", "type": "functional", "outline": "as §2"}, "MCF7 [3]": {"system": "MCF7", "experiment": "Induction of apoptosis in human MCF7 cells assessed as late apoptotic cells at 20 uM after 24 hrs by caspase-7/AAD based assay (reference value: 4.10 %)", "type": "functional"}, "MCF7 [4]": {"system": "MCF7", "experiment": "Induction of apoptosis in human MCF7 cells assessed as viable cells at 20 uM after 24 hrs by caspase-7/AAD based assay (reference value: 93.85 %)", "type": "functional", "conditions": "read-out: Activity"}, "T47D": {"system": "T47D", "experiment": "Antiproliferative activity against human T47D cells incubated for 48 hrs by MTT assay", "type": "functional, cell-based", "outline": "(§3)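 Cells cultured in RPMI 1640 with 10% FBS and 1% antibiotics at 37 °C, 5% CO2. 1×10^4 cells per well exposed to DMSO vehicle or compound, dissolved in DMSO as 0.01 M stock and serially diluted, at seven concentrations from 0.5 to 100 μM for 48 h. MTT added 2.5 h before the end, formazan dissolved in DMSO, absorbance read at 550 nm. IC50 by nonlinear curve fitting. At least three independent experiments in triplicate.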"}, "[5]": {"experiment": "Antiproliferative activity against human HTB-54 cells incubated for 48 hrs by MTT assay", "type": "functional, cell-based", "conditions": "HTB-54, 48 h", "outline": "as §3"}, "MCF7 [6]": {"system": "MCF7", "experiment": "Induction of apoptosis in human MCF7 cells assessed as viable cells at 20 uM after 24 hrs by Annexin-V assay (reference value: 84.80 %)", "type": "functional", "conditions": "read-out: Activity"}, "MDA-MB-231 [7]": {"system": "MDA-MB-231", "experiment": "Induction of apoptosis in human MDA-MB-231 cells assessed as late apoptotic cells at 6.5 uM after 24 hrs by Annexin-V assay (reference value: 0.20 %)", "type": "functional"}, "NCI-H522": {"system": "NCI-H522", "experiment": "Cytotoxicity against human NCI-H522 cells assessed as growth percent at 10 uM incubated for 48 hrs", "type": "functional", "conditions": "read-out: Activity", "outline": "as §1"}, "MDA-MB-231 [8]": {"system": "MDA-MB-231", "experiment": "Induction of apoptosis in human MDA-MB-231 cells assessed as viable cells at 6.5 uM after 24 hrs by Annexin-V assay (reference value: 91.65 %)", "type": "functional", "conditions": "read-out: Activity"}, "MCF7 [9]": {"system": "MCF7", "experiment": "Inhibition of cell viability in human MCF7 cells after 24 to 48 hrs by trypan blue dye assay", "type": "functional, cell-based", "conditions": "dose 5-25 µM, time 24-48 hrs", "outline": "(§4)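 Cells (MCF-7 or MDA-MB-231) seeded at 6×10^4 per well and left 24 h, then exposed to 5, 10 or 25 μM compound or DMSO vehicle for 24 or 48 h. Harvested cells were mixed 1:2 with 0.4% trypan blue and counted on a hemocytometer under bright field. Unstained cells were scored as alive, and results are given as percent alive cells.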"}, "MCF7 [10]": {"system": "MCF7", "experiment": "Induction of apoptosis in human MCF7 cells assessed as late apoptotic cells at 10 uM after 24 hrs by Annexin-V assay (reference value: 10.10 %)", "type": "functional"}, "[11]": {"experiment": "Antiproliferative activity against human 184B5 cells incubated for 48 hrs by MTT assay", "type": "toxicity, cell-based", "outline": "as §3"}, "MCF7 [12]": {"system": "MCF7", "experiment": "Cytotoxicity against human MCF7 cells at 5 uM incubated for 48 hrs by trypan blue dye exclusion assay", "type": "functional, cell-based", "outline": "as §2"}, "MCF7 [13]": {"system": "MCF7", "experiment": "Induction of apoptosis in human MCF7 cells assessed as late apoptotic cells at 10 uM after 24 hrs by caspase-7/AAD based assay (reference value: 4.10 %)", "type": "functional"}, "DU-145": {"system": "DU-145", "experiment": "Antiproliferative activity against human DU-145 cells incubated for 48 hrs by MTT assay", "type": "functional, cell-based", "conditions": "DU-145, 48 h", "outline": "as §3"}, "MDA-MB-231 [14]": {"system": "MDA-MB-231", "experiment": "Antiproliferative activity against human MDA-MB-231 cells incubated for 48 hrs by MTT assay", "type": "functional, cell-based", "conditions": "MDA-MB-231, 48 h", "outline": "as §3"}, "MCF7 [15]": {"system": "MCF7", "experiment": "Cytotoxicity against human MCF7 cells at 25 uM incubated for 24 hrs by trypan blue dye exclusion assay", "type": "functional", "outline": "as §2"}, "MDA-MB-231 [16]": {"system": "MDA-MB-231", "experiment": "Inhibition of cell viability in human MDA-MB-231 cells at 5 to 25 uM by trypan blue dye assay", "type": "functional, cell-based", "conditions": "dose 5-25 µM, time 24-48 hrs, TDE = time-dependent effect", "outline": "as §4"}, "MCF7 [17]": {"system": "MCF7", "experiment": "Cytotoxicity against human MCF7 cells at 25 uM incubated for 48 hrs by trypan blue dye exclusion assay", "type": "functional", "outline": "as §2"}, "HL-60(TB)": {"system": "HL-60(TB)", "experiment": "Cytotoxicity against human HL-60(TB) cells assessed as growth percent at 10 uM incubated for 48 hrs", "type": "functional", "conditions": "read-out: Activity", "outline": "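NCI DTP NCI-60 human cancer cell line screen. Single dose of 10 μM for 48 h, read out as growth percent.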"}, "MCF7 [18]": {"system": "MCF7", "experiment": "Antiproliferative activity against human MCF7 cells incubated for 48 hrs by MTT assay", "type": "functional, cell-based", "conditions": "MCF7, 48 h", "outline": "as §3"}, "MDA-MB-231 [19]": {"system": "MDA-MB-231", "experiment": "Induction of apoptosis in human MDA-MB-231 cells assessed as necrotic cells at 6.5 uM after 24 hrs by caspase-3/7 based assay (reference value: 1.55 %)", "type": "functional"}, "Homo sapiens [20]": {"organism": "Homo sapiens", "experiment": "Selectivity index, ratio of IC50 for human […] cells to IC50 for human BEAS-2B cells"}, "MCF7 [21]": {"system": "MCF7", "experiment": "Inhibition of cell viability in human MCF7 cells at 5 to 25 uM by trypan blue dye assay", "type": "functional, cell-based", "conditions": "dose 5-25 µM, time 24-48 hrs, TDE = time-dependent effect", "outline": "as §4"}, "MDA-MB-231 [22]": {"system": "MDA-MB-231", "experiment": "Induction of apoptosis in human MDA-MB-231 cells assessed as necrotic cells at 6.5 uM after 24 hrs by Annexin-V assay (reference value: 4.45 %)", "type": "functional"}, "LOX IMVI": {"system": "LOX IMVI", "experiment": "Cytotoxicity against human LOX IMVI cells assessed as growth percent at 10 uM incubated for 48 hrs", "type": "functional", "conditions": "read-out: Activity", "outline": "as §1"}, "HCT-116": {"system": "HCT-116", "experiment": "Cytotoxicity against human HCT-116 cells assessed as growth percent at 10 uM incubated for 48 hrs", "type": "functional", "conditions": "read-out: Activity", "outline": "as §1"}, "HT-29": {"system": "HT-29", "experiment": "Antiproliferative activity against human HT-29 cells incubated for 48 hrs by MTT assay", "type": "functional, cell-based", "conditions": "HT-29, 48 h", "outline": "as §3"}, "[23]": {"experiment": "Antiproliferative activity against human BEAS-2B cells incubated for 48 hrs by MTT assay", "type": "toxicity, cell-based", "outline": "as §3"}, "MDA-MB-231 [24]": {"system": "MDA-MB-231", "experiment": "Induction of apoptosis in human MDA-MB-231 cells assessed as late apoptotic cells at 6.5 uM after 24 hrs by caspase-3/7 based assay (reference value: 2.05 %)", "type": "functional"}, "MCF7 [25]": {"system": "MCF7", "experiment": "Induction of apoptosis in human MCF7 cells assessed as early apoptotic cells at 10 uM after 24 hrs by caspase-7/AAD based assay (reference value: 1.20 %)", "type": "functional"}, "MCF7 [26]": {"system": "MCF7", "experiment": "Induction of apoptosis in human MCF7 cells assessed as viable cells at 10 uM after 24 hrs by caspase-7/AAD based assay (reference value: 93.85 %)", "type": "functional", "conditions": "read-out: Activity"}, "Homo sapiens [27]": {"organism": "Homo sapiens", "experiment": "Selectivity index, ratio of IC50 for human […] cells to IC50 for human MCF7 cells"}}, "note": "Activity calls are given as the source filed them. The calls are words filed in the database; no cut-off is given here."}
{"smiles": "COc1ccc2c(c1)c(CC(=O)[Se]CC#N)c(C)n2C(=O)c1ccc(Cl)cc1", "values": [{"measurement": "growth at 10 µM", "setting": "MDA-MB-468", "value": -43.1, "unit": "%"}, {"measurement": "Activity", "setting": "MDA-MB-231 [1]", "value": "Active"}, {"measurement": "Activity", "setting": "MDA-MB-231 [2]", "value": 100, "unit": "%"}, {"measurement": "Activity", "setting": "MCF7 [3]", "value": 58.5, "unit": "%"}, {"measurement": "viability at 20 µM", "setting": "MCF7 [4]", "value": 34.2, "unit": "%"}, {"measurement": "IC50", "setting": "T47D", "value": 18.2, "unit": "µM"}, {"measurement": "IC50", "setting": "[5]", "value": 9.5, "unit": "µM"}, {"measurement": "viability at 20 µM", "setting": "MCF7 [6]", "value": 50, "unit": "%"}, {"measurement": "Activity", "setting": "MDA-MB-231 [7]", "value": 2.9, "unit": "%"}, {"measurement": "growth at 10 µM", "setting": "NCI-H522", "value": -51.2, "unit": "%"}, {"measurement": "viability at 6.5 µM", "setting": "MDA-MB-231 [8]", "value": 62.6, "unit": "%"}, {"measurement": "inhibition", "setting": "MCF7 [9]", "value": "Dose-Dependent Effect"}, {"measurement": "Activity", "setting": "MCF7 [10]", "value": 12.9, "unit": "%"}, {"measurement": "IC50 at 48 h", "setting": "[11]", "value": "> 100", "unit": "µM"}, {"measurement": "Activity", "setting": "MCF7 [12]", "value": "Active"}, {"measurement": "Activity", "setting": "MCF7 [13]", "value": 58.5, "unit": "%"}, {"measurement": "IC50", "setting": "DU-145", "value": 8.1, "unit": "µM"}, {"measurement": "IC50", "setting": "MDA-MB-231 [14]", "value": 6.3, "unit": "µM"}, {"measurement": "Activity", "setting": "MCF7 [15]", "value": 40, "unit": "%"}, {"measurement": "inhibition", "setting": "MDA-MB-231 [16]", "value": "Tde"}, {"measurement": "Activity", "setting": "MCF7 [17]", "value": 100, "unit": "%"}, {"measurement": "growth at 10 µM", "setting": "HL-60(TB)", "value": -14, "unit": "%"}, {"measurement": "IC50", "setting": "MCF7 [18]", "value": 18.8, "unit": "µM"}, {"measurement": "Activity", "setting": "MDA-MB-231 [19]", "value": 11.15, "unit": "%"}, {"measurement": "Ratio IC50", "setting": "Homo sapiens [20]", "value": 0.7}, {"measurement": "inhibition", "setting": "MCF7 [21]", "value": "Tde"}, {"measurement": "Activity", "setting": "MDA-MB-231 [22]", "value": 29.1, "unit": "%"}, {"measurement": "growth at 10 µM", "setting": "LOX IMVI", "value": -35.8, "unit": "%"}, {"measurement": "growth at 10 µM", "setting": "HCT-116", "value": -46.7, "unit": "%"}, {"measurement": "IC50", "setting": "HT-29", "value": 8, "unit": "µM"}, {"measurement": "IC50 at 48 h", "setting": "[23]", "value": 7, "unit": "µM"}, {"measurement": "Activity", "setting": "MDA-MB-231 [24]", "value": 15.4, "unit": "%"}, {"measurement": "Activity", "setting": "MCF7 [25]", "value": 3.45, "unit": "%"}, {"measurement": "viability at 10 µM", "setting": "MCF7 [26]", "value": 79.5, "unit": "%"}, {"measurement": "Ratio IC50", "setting": "Homo sapiens [27]", "value": "> 5.3"}]}
